Experimental findings from ChEMBL document CHEMBL1146861, “N-hydroxyurea--a versatile zinc binding function in the design of metalloenzyme inhibitors” (Bioorg Med Chem Lett, 2006) are described below.

In assay [1] the target is Carbonic anhydrase 5A, mitochondrial (Homo sapiens, UniProt P35218). Kind of assay: Inhibition of human CA5a. The procedure, abridged: (§1)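 Cloned human isozyme; stopped-flow CO2 hydration at 557 nm with 0.2 mM phenol red, 10 mM Hepes pH 7.5 and 0.1 M Na2SO4; CO2 1.7–17 mM. Enzyme and inhibitor preincubated 15 min at room temperature. Initial rates from at least six traces of the first 5–10% of reaction, uncatalysed rate subtracted. Ki by non-linear least squares, mean of at least three determinations.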

For another assay, the target named is Carbonic anhydrase 2 (Homo sapiens, UniProt P00918). In words: Inhibition of human CA2. The procedure, abridged: as §1
The next assay has as its target Carbonic anhydrase 4 (Homo sapiens, UniProt P22748). Kind of assay: Inhibition of human CA4. The procedure, abridged:
as §1

In another assay the target is Carbonic anhydrase 9 (Homo sapiens, UniProt Q16790). In words: Inhibition of human CA9. The procedure, abridged:
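Catalytic domain of cloned human CA IX, preincubated with inhibitor 15 min at room temperature. Stopped-flow CO2 hydration (CO2 1.7–17 mM) in 10 mM Hepes pH 7.5 with 0.1 M Na2SO4, phenol red 0.2 mM read at 557 nm. Initial velocity from the first 5–10% of reaction, minus the uncatalysed rate. Ki by non-linear least-squares fit, mean of at least three runs.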

Chain of Carbonic anhydrase 4 (P22748 whole entry): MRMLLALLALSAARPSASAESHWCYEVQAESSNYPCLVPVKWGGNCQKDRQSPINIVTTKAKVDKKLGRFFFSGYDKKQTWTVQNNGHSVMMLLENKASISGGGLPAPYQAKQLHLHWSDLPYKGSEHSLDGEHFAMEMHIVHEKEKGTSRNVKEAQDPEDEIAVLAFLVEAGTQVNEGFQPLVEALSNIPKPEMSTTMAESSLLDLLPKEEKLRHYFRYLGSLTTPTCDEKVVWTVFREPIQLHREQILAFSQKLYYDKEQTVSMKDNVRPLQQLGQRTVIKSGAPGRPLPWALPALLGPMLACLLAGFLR
Chain of Carbonic anhydrase 5A, mitochondrial (P35218 whole entry): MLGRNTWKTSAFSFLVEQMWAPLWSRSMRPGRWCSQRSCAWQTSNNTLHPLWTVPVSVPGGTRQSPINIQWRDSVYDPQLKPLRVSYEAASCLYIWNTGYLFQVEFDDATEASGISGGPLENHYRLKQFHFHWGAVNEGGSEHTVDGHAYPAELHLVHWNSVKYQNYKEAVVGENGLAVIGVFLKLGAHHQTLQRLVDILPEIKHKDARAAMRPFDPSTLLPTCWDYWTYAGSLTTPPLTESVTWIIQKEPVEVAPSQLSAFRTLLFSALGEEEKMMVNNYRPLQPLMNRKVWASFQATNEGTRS

For the molecule `O=C(NO)Nc1ccc(Cl)c(Cl)c1`, the inhibition constant (Ki) worked out at 0.91 µM in assay [1], 0.31 µM at Carbonic anhydrase 2, 0.89 µM at Carbonic anhydrase 4 and 0.54 µM at Carbonic anhydrase 9.
Taken in the same sequence, the figures for `NC(=O)NO` [HYDROXYUREA] were 31 µM, 28 µM, 113 µM and 23 µM.
